Bioassay records from PubChem BioAssay.
Yeast lifespan up: yeast lifespan extension; S. cerevisiae growth with nicotinamide, OD615; deaD strain in restrictive glucose medium; inhibition of the nicotinamide effect, % at 10 µM; hit rate 0.68% among 130,000;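 active = inhibition above a set limit, placed 3 SD over the median of all compounds, cut at about 26% in these data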
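Test system – modified budding yeast, DeaD strain · Compound – single dose 10 µM compound, 0.25% DMSO · Times – culture preincubation 4 h, compound exposure 48 h, both 30 °C · Detection – optical density (absorbance) at 615 nm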
SDO1 yeast rescue: restores growth of sdo1-depleted yeast | z-score at 10 µM | AID 817 | hit rate 0.21% among 140,000 | S. cerevisiae sdo1-depleted JHY4D growth rescue, OD600 30 h; active compounds read high; pdr5 snq2 efflux-pump mutant strain;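 active = z-score above 3 at both the 24 hr and the 30 hr optical density reads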
MRP resist rev: compounds reversing MRP-mediated drug resistance. hit rate 0.04% among 85,000. differential viability (reversal), % at 10 µM. H69AR cells + 2 uM doxorubicin, CellTiter-Glo, 72 h. AID 602;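 active = viability drop by adding the cancer drug above about 55%, with treated viability meeting a 40% cutoff, limit read from the data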;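 note: larger differential means the compound sensitizes cells more to doxorubicin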
BB579 growth dn: chemicals that inhibit yeast BB579 growth in restrictive medium (lifespan-shortening candidates); S. cerevisiae BB579 growth, OD615, 48 h; inhibition, % at 10 µM; hit rate 0.51% among 140,000;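 active = inhibition above a set limit, 3 SD over the mean compound inhibition, cut at about 44% in these data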
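System: DeaD yeast strain BB579; buffer or medium: CSMM-D dextrose restrictive medium; technique: OD at 615 nm; schedule: 4 h cell preincubation, 48 h compound exposure, 30 °C humidified; doses: single 10 µM dose; controls: amphotericin B 10 µg/mL, positive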
MRP1 act: activates MRP-1. viability increase, % at 10 µM. H69AR cells + doxorubicin, viability rescue, CellTiter-Glo. hit rate 0.61% among 140,000. AID 799;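 active = viability gain under doxorubicin at or above a set limit, the compound median plus 3 SD, cut at about 4.7% in these data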;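 note: MRP-1 overexpressing cells given doxorubicin 25 µM after compound pretreatment; 18-22 h compound pretreatment then 72 h with doxorubicin before readout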
Phagocyt inh: inhibitors of macrophage phagocytosis. J774A.1 macrophage IgG-bead phagocytosis, imaging. inhibition, % at 5 µM. hit rate 0.07% among 110,000;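 active = inhibition above the mean of the plate negative controls plus 5 SD, cut at about 13% in these data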;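 note: phagocytic index as fraction of beads internalized from green versus red external bead signal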
A number is an active result; n = inactive; x = not tested or not shown. The list is not random: actives were taken first. Their share in the collection is about 2.1%.

SMILES | Yeast lifespan up | SDO1 yeast rescue | MRP resist rev | BB579 growth dn | MRP1 act | Phagocyt inh
CC(=O)OCC(=O)[C@@]1(O)[C@H](C)C[C@H]2[C@@H]3CCC4=CC(=O)C=C[C@]4(C)[C@@]3(F)[C@@H](O)C[C@@]21C | n | n | n | n | 10 | x
CC(C)(C)c1nnc(N/N=C/c2cc(Br)ccc2O)n(N)c1=O | n | n | x | 53.0 | n | n
O=C(COc1ccccc1)NCc1nnc(SCC(=O)Nc2nccs2)n1-c1ccccc1 | n | n | n | n | n | n
COc1cccc(OCC(O)CN2CCC(Cc3ccccc3)CC2)c1 (configuration not stated) | n | n | n | n | n | n
O=C(Cc1ccccc1F)Nc1cccc2cccnc12 | n | n | x | n | 5.9 | n
CCn1c(COc2ccc(Cl)cc2)nnc1SCC(=O)Nc1ccc2c(c1)OCO2 | n | n | n | n | n | n
O=C(NC1CCCCC1)C(c1ccccc1)N1CCC2(CC1)OCCO2 (configuration not stated) | n | n | n | n | n | n
CCOc1ccccc1NC(=O)C(OC(=O)c1ccccc1NS(=O)(=O)c1cccs1)c1ccccc1 (configuration not stated) | n | n | x | n | n | x
CC(C)(C)C1CCC(C(=O)OCC(=O)N2CCOCC2)CC1 (configuration not stated) | n | n | x | n | n | n
COc1cc(/C=C2/SC(=O)N(Cc3ccccc3)C2=O)ccc1OCc1ccncc1 | n | n | x | n | n | x
Cc1cc(C)cc(NS(=O)(=O)c2cnc(Cl)c(Cl)c2)c1 | n | n | x | 76 | n | n
Cn1c2ccccc2c(=O)n2c(=O)c3ccccc3cc12 | n | n | n | 47.1 | n | n
CCCS(=O)(=O)N1CCCC(C(=O)NCCCN2CCN(c3ccc(F)cc3)CC2)C1 (configuration not stated) | n | n | n | n | n | n
NC(=O)NCc1ccc(Cl)cc1 | 59 | n | x | n | n | x
CCn1c(SCC(=O)NCCc2ccccc2)nnc1-c1ccco1 | n | n | n | n | n | n
COCCn1c(SCC(=O)Nc2sc(C)c(C)c2C#N)nnc1-c1ccc(OC)cc1 | n | n | n | n | n | n
CCN(CC)S(=O)(=O)c1ccc(S(=O)(=O)N(Cc2ccccn2)Cc2ccco2)cc1 | n | n | n | n | n | n
COc1ccc(N2Cc3cccc(C(=O)O)c3C2=O)cc1 | 29 | n | n | n | n | n
CCNc1nc(=S)nc(NC(C)C)[nH]1 | n | n | x | n | n | n
CN(C)c1ccc(N=Nc2ccccc2C(=O)OCC(=O)Nc2ccccc2C(F)(F)F)cc1 | 28.8 | n | x | n | n | n
Cc1ccc(NC(=O)C2CC(=O)NC(Nc3cccc(C)c3)=N2)cc1 (configuration not stated) | n | n | n | n | n | n
O=C(O)c1cccc(NC(=O)c2ccc3c(c2)C(=O)N(CC2CCCO2)C3=O)c1 (configuration not stated) | n | n | n | n | n | n
CN(C)c1ccc(N/C=C/C(=O)c2ccco2)cc1 | n | n | n | n | n | 179
CCCCCC(=O)N1CCN(CCN=CC2=C(O)CC(c3ccc(OC)c(OC)c3)CC2=O)CC1 (configuration not stated) | 165.5 | n | n | n | n | n
COc1ccc(N2CC(C(=O)Nc3nnc(SCc4ccccn4)s3)CC2=O)cc1 (configuration not stated) | n | n | x | n | n | n
SMILES | Yeast lifespan up | SDO1 yeast rescue | MRP resist rev | BB579 growth dn | MRP1 act | Phagocyt inh
C[C@@H]1C[C@H]2[C@@H]3C[C@H](F)C4=CC(=O)C=C[C@]4(C)[C@@]3(F)[C@@H](O)C[C@]2(C)[C@@]1(O)C(=O)COC(=O)C(C)(C)C | n | n | n | n | n | x
COc1ccccc1C(=O)Nc1ccc(C(=O)N2CCCC2)cc1 | n | n | n | n | n | x
COC(=O)Cc1c(C)c2ccc(O)c(CN3CCCC(C)C3)c2oc1=O (configuration not stated) | n | n | n | n | n | n
CN(Cc1ccccc1)c1oc(COc2ccccc2F)nc1C#N | n | n | n | n | 7.4 | n
Cc1ccccc1C(=O)NNC(=S)NC(=O)COc1ccccc1 | n | n | x | 70 | n | n
O=C(COc1c(Br)cc(Br)c2cccnc12)N1CCc2ccccc2C1 | n | n | n | 99 | n | n
O=Cc1cc2ccccc2nc1SCc1ccc(Cl)cc1 | 34 | n | x | n | n | n
CCC(=NCCc1c(C)[nH]c2ccc(C)cc12)C1=C(O)CC(c2ccccc2)CC1=O (configuration not stated) | 50 | n | x | n | n | n
CCCCCOC(=O)C1C(c2ccccc2)C(C(=O)O)C1c1ccccc1 (configuration not stated) | 32 | n | n | n | n | n
CN1CCN(Cc2cc(COCc3ccccc3)c3cccnc3c2O)CC1 | n | n | n | 51 | n | n
O=C(O)CCCCCN1C(=O)/C(=C\c2ccncc2)SC1=S | 52.2 | n | x | n | n | n
COc1ccc(CN2C(=O)/C(=C/c3ccncc3)SC2=S)cc1 | 48.1 | n | x | n | n | n
O=C(O)C12CC3CC(C1)CC(n1ncc(N4CCN(c5ccccc5)CC4)c(Cl)c1=O)(C3)C2 | n | n | x | n | n | n
O=C1c2ccccc2NC(c2cnc3ccccc3n2)N1O (configuration not stated) | 57 | n | n | n | n | n
